From ChEMBL document CHEMBL4665798, “Novel Human Urate Transporter 1 Inhibitors as Hypouricemic Drug Candidates with Favorable Druggability” (J Med Chem, 2020)
pIC50: −log10 of the molar value. Blank lines part the entries; values can stand above or below the compound they belong to.

What was measured:
[1] = molecular target: T1, Solute carrier family 22 member 12 (Homo sapiens, UniProt Q96S37); assay: Inhibition of human URAT1 expressed in HEK293T cells assessed as reduction in [14C]uric acid uptake preincubated for 15 mins followed by [14C]uric acid addition by liquid scintillation counting method; assay type: cell-based
T1 sequence (Q96S37 whole entry): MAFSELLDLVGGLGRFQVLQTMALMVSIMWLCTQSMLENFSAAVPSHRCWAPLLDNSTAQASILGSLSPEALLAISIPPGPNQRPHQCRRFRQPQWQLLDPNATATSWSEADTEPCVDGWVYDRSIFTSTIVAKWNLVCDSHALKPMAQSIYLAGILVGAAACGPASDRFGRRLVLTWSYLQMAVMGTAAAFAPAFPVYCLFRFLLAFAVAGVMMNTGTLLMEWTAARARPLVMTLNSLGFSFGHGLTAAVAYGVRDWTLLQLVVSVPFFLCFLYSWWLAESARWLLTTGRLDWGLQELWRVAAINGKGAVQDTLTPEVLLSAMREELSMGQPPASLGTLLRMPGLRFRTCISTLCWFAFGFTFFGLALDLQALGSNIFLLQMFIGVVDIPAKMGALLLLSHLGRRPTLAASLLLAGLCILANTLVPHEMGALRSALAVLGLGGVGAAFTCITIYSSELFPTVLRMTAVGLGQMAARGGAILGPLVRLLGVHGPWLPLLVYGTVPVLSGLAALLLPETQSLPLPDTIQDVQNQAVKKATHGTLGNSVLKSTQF

[2] = system: Mus musculus; assay: Hypouricemic activity in Kunming mouse model of xanthine/potassium oxonate-induced acute hyperuricemia assessed as decrease in serum uric acid level at 2 mg/kg administered 3 hrs prior to xanthine/potassium oxonate and measured after 6 hrs relative to control; assay type: functional; parameters: scale not given: the % may be the effect or the level left; conditions: time 9 hrs
Procedure, shortened: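 Male Kunming mice, hyperuricemia induced by intragastric xanthine plus subcutaneous potassium oxonate (0.2 mL each). […] Groups: normal vehicle, untreated model, active control, test. Serum uric acid measured. Decrease ratio = (model SUA − compound SUA)/(model SUA − vehicle SUA).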

[3] = species: Rattus norvegicus; assay: Hypouricemic activity in rat model of xanthine/potassium oxonate-induced acute hyperuricemia assessed as decrease in serum uric acid level relative to control; assay type: functional; parameters: scale not given: the % may be the effect or the level left
[4] = AUC (0 to infinity) in male Kunming mouse at 50 mg/kg, po by LC-MS/MS analysis; assay type: ADME, organism-based; parameters: route oral, time infinity, dose 50 mg/kg; conditions: in vivo
Procedure, shortened: (§1)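 Male Kunming mice, ten in total, split into five groups; single oral dose in PEG 400/normal saline (70/30, v/v). Blood taken from submandibular or saphenous vein into K2EDTA tubes at 0.25, 0.5, 1, 2, 4, 8, 24, 48, 72 h. Plasma spun at about 4 °C and kept at -70 °C. Acetonitrile precipitation with dexamethasone internal standard, then LC-MS/MS against plasma standard curves.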

[5] = Acute toxicity in Kunming mouse assessed as death at 250 mg/kg, ig measured for 1 week relative to control; assay type: organism-based; conditions: in vivo, po, 168 h, time 1 weeks
Procedure, shortened: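 Kunming mice of 10-12 g, 12 per group (6 male, 6 female), fasted 12 h. Single intragastric dose of a suspension in 5% CMC-Na. Deaths, behaviour (lethargy, clonic convulsion, anorexia, ruffled fur) and body weight followed for one week and compared with vehicle controls.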

[6] = Cmax in male Kunming mouse at 2 mg/kg, po by LC-MS/MS analysis; assay type: ADME, organism-based; parameters: route oral, dose 2 mg/kg; conditions: in vivo; procedure, shortened: as §1
[7] = Sub-acute toxicity in Kunming mouse assessed as hydropic degeneration of hepatocytes at 50 mg/kg, po administered as single dose every other day for 14 days by H and E staining based assay; assay type: organism-based; conditions: in vivo, 336 h, time 14 day
[8] = Acute toxicity in male Kunming mouse assessed as change in body weight at 500 mg/kg, ig measured for 1 week; assay type: organism-based; conditions: in vivo, po, 168 h, time 1 weeks
[9] = Cmax in male Kunming mouse at 50 mg/kg, po by LC-MS/MS analysis; assay type: ADME, organism-based; parameters: route oral, dose 50 mg/kg; conditions: in vivo; procedure, shortened: as §1
[10] = Acute toxicity in Kunming mouse assessed as induction of abnormal behaviors by measuring lethargy at 500 mg/kg, ig; assay type: organism-based; conditions: in vivo, po
[11] = Sub-acute toxicity in Kunming mouse assessed as edema in proximal tubule at 50 mg/kg, po administered as single dose every other day for 14 days by H and E staining based assay; assay type: organism-based; conditions: in vivo, 336 h, time 14 day
Procedure, shortened: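 Kunming mice, n = 4 per sex, fasted 12 h. Dosed orally on D0, D2, D4, D6, D8, D10 and D12; controls received an equal volume of vehicle. Weighed before each dose. Killed at D14; heart, liver, spleen, lung and kidney taken for haematoxylin and eosin staining.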

[12] = Acute toxicity in Kunming mouse assessed as induction of abnormal behaviors by measuring clonic convulsion at 500 mg/kg, ig; assay type: organism-based; conditions: in vivo, po
[13] = MRT (0 to infinity) in male Kunming mouse at 50 mg/kg, po by LC-MS/MS analysis; assay type: ADME, organism-based; conditions: in vivo; procedure, shortened: as §1
[14] = Half-life in male Kunming mouse at 2 mg/kg, po by LC-MS/MS analysis; assay type: ADME, organism-based; conditions: in vivo; procedure, shortened: as §1
[15] = AUC (0 to t) in male Kunming mouse at 2 mg/kg, po by LC-MS/MS analysis; assay type: ADME, organism-based; parameters: dose 2 mg/kg; conditions: in vivo; procedure, shortened: as §1
[16] = Sub-acute toxicity in Kunming mouse assessed as ballooning degeneration of liver at 50 mg/kg, po administered as single dose every other day for 14 days by H and E staining based assay; assay type: organism-based; conditions: in vivo, 336 h, time 14 day
[17] = Tmax in male Kunming mouse at 50 mg/kg, po by LC-MS/MS analysis; assay type: ADME, organism-based; conditions: in vivo; procedure, shortened: as §1
[18] = Acute toxicity in Kunming mouse assessed as induction of abnormal behaviors by measuring anorexia at 500 mg/kg, ig; assay type: organism-based; conditions: in vivo, po
[19] = Sub-acute toxicity in Kunming mouse assessed as hepatocellular condensation of liver at 50 mg/kg, po administered as single dose every other day for 14 days by H and E staining based assay; assay type: organism-based; conditions: in vivo, 336 h, time 14 day
[20] = Tmax in male Kunming mouse at 2 mg/kg, po by LC-MS/MS analysis; assay type: ADME, organism-based; conditions: in vivo; procedure, shortened: as §1
[21] = Acute toxicity in female Kunming mouse assessed as change in body weight at 500 mg/kg, ig measured for 1 week; assay type: organism-based; conditions: in vivo, po, 168 h, time 1 weeks
[22] = Half-life in male Kunming mouse at 50 mg/kg, po by LC-MS/MS analysis; assay type: ADME, organism-based; conditions: in vivo; procedure, shortened: as §1
[23] = AUC (0 to infinity) in male Kunming mouse at 2 mg/kg, po by LC-MS/MS analysis; assay type: ADME, organism-based; parameters: time infinity, route oral, dose 2 mg/kg; conditions: in vivo; procedure, shortened: as §1
[24] = MRT (0 to infinity) in male Kunming mouse at 2 mg/kg, po by LC-MS/MS analysis; assay type: ADME, organism-based; conditions: in vivo; procedure, shortened: as §1
[25] = Sub-acute toxicity in male Kunming mouse assessed as increase in body weight at 50 mg/kg, po administered once every second day for 14 days; assay type: organism-based; conditions: in vivo, 336 h, time 14 day
[26] = Sub-acute toxicity in female Kunming mouse assessed as increase in body weight at 50 mg/kg, po administered once every second day for 14 days; assay type: organism-based; conditions: in vivo, 336 h, time 14 day
[27] = AUC (0 to t) in male Kunming mouse at 50 mg/kg, po by LC-MS/MS analysis; assay type: ADME, organism-based; parameters: dose 50 mg/kg; conditions: in vivo; procedure, shortened: as §1
[28] = Sub-acute toxicity in Kunming mouse assessed as congestion in hepatic central vein at 50 mg/kg, po administered as single dose every other day for 14 days by H and E staining based assay; assay type: organism-based; conditions: in vivo, 336 h, time 14 day

pIC50 [1]: < 4.52
Structure (SMILES): CC(Sc1nc2cccnc2n1-c1ccc(C2CC2)c2ccccc12)C(=O)O (stereo unspecified)
Activity [2]: 42.06%

Structure (SMILES): O=C(O)CSc1nnc(Br)n1-c1ccc(C2CC2)c2ccccc12
Activity [3]: 52.99%
AUC(0-inf) [4]: 145000 ng·h/mL
Activity [5]: Toxic
Cmax [6]: 1500 ng/mL
Activity [7]: Toxic
Activity [8]: Non-Toxic
Cmax [9]: 26500 ng/mL
Activity [10]: Non-Toxic
Activity [11]: Toxic
Activity [12]: Non-Toxic
MRT inf [13]: 6.35 h
half-life [14]: 3.08 h
AUC(0-t) [15]: 7080 ng·h/mL
Activity [16]: Toxic
Tmax [17]: 1 h
Activity [18]: Non-Toxic
Activity [19]: Toxic
Tmax [20]: 0.667 h
Activity [21]: Non-Toxic
half-life [22]: 7.46 h
AUC(0-inf) [23]: 7120 ng·h/mL
MRT inf [24]: 5.09 h
Activity [25]: Non-Toxic
Activity [26]: Non-Toxic
AUC(0-t) [27]: 144000 ng·h/mL
Activity [2]: 27.06%
Activity [28]: Toxic

Structure (SMILES): O=C(O)C1(Sc2nc3ncccc3n2-c2ccc(C3CC3)c3ccccc23)CCC1
Activity [11]: Toxic
Activity [2]: 62.18%
